# Test results reported in ChEMBL document CHEMBL1157714, “Synthesis, anti-HIV and anti-oxidant activities of caffeoyl 5,6-anhydroquinic acid derivatives” (Bioorg Med Chem, 2010).
# Columns and labels:
# MT4 = test: Cytotoxicity against human MT4 cells after 5 days; type: cell-based; settings: mt4, 120 h
# How it was run: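 Over a 5-day culture in RPMI-1640 with graded compound concentrations, MT-4 cell growth was checked by optical microscopy. The cytotoxic concentration (CC) was the concentration that reduced MT-4 viability.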
# [1] = system: Human immunodeficiency virus 1; test: Antiviral activity against HIV1 3B infected in human MT4 cells after 5 days; type: functional
# How it was run: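 MT-4 cells were infected 1 h with HIV-1 (HTLV-IIIB) at TCID50 0.001/cell, resuspended at 1 × 10⁵ cells/ml in RPMI-1640, and cultured 5 days with graded compound concentrations. Infected and uninfected controls had no compound. On day 5, the concentration fully preventing the virus-induced cytopathic effect was read by optical microscopy.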
# [2] = system: Radical scavenging activity; test: Antioxidant activity assessed as DPPH radical scavenging activity; type: functional
# How it was run: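 Each well held 10 µl compound in DMSO plus 190 µl of 0.1 mM DPPH in ethanol. After 20 min at rt, absorbance was read at 540 nm. Effective rate % was computed, each compound was tested at 4 concentrations, and EC50 was derived from a plot of effective rate % against concentration.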
# [3] = Antioxidant activity assessed as SOD-like activity by WST1 assay; type: functional
# How it was run: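 SOD Assay Kit-WST in 96-well plates. Compound in DMSO was mixed with WST working solution, and the reaction was started with xanthine oxidase. After 20 min at 37 °C, absorbance was read at 450 nm. Inhibition % was corrected with three blanks (DMSO, no enzyme, DMSO plus buffer). Four concentrations were tested, and IC50 was taken from the inhibition-concentration plot.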
EC50 [2],SMILES,CC100 (MT4),IC100 [1],IC50 [3]
20 mg/L,CC1(C)OC(=O)[C@@]2(C=C[C@@H](O)[C@H](OC(=O)/C=C/c3ccc(O)c(O)c3)C2)O1,> 100 µg/mL,50 µg/mL,1.5 mg/L
29 mg/L,CCC1(CC)OC(=O)[C@]2(C[C@@H](O)[C@H](O)[C@H](OC(=O)/C=C/c3ccc(O)c(O)c3)C2)O1,> 25 µg/mL,–,2 mg/L
20 mg/L,CC1(C)OC(=O)[C@@]2(C=C[C@@H](OC(=O)/C=C/c3ccc(O)c(O)c3)[C@H](OC(=O)/C=C/c3ccc(O)c(O)c3)C2)O1,> 25 µg/mL,–,2 mg/L
> 50 mg/L,CC(=O)Oc1ccc(/C=C/C(=O)O[C@@H]2C[C@]3(C=C[C@H]2O)OC(C)(C)OC3=O)cc1OC(C)=O,> 100 µg/mL,50 µg/mL,1.8 mg/L
> 50 mg/L,CC1(C)O[C@H]2[C@H](O)C[C@@]3(C[C@H]2O1)OC(C)(C)OC3=O [QUINIC ACID BISACETONIDE],> 100 µg/mL,–,> 100 mg/L
> 50 mg/L,CC1(C)O[C@H]2C=C[C@@]3(C[C@H]2O1)OC(C)(C)OC3=O,> 100 µg/mL,–,90 mg/L
> 50 mg/L,CC(=O)Oc1ccc(/C=C/C(=O)O[C@@H]2C=C[C@@]3(C[C@H]2OC(=O)/C=C/c2ccc(OC(C)=O)c(OC(C)=O)c2)OC(C)(C)OC3=O)cc1OC(C)=O,> 6.25 µg/mL,–,6.3 mg/L
16 mg/L,O=C(/C=C/c1ccc(O)c(O)c1)O[C@@H]1C[C@](O)(C(=O)O)C[C@@H](OC(=O)/C=C/c2ccc(O)c(O)c2)[C@H]1O,> 50 µg/mL,12.5 µg/mL,2.3 mg/L
19 mg/L,CC[C@@H]1OC(=O)[C@]2(C[C@@H](O)[C@H](O)[C@H](OC(=O)/C=C/c3ccc(O)c(O)c3)C2)O1,> 12.5 µg/mL,–,1 mg/L
17 mg/L,O=C(/C=C/c1ccc(O)c(O)c1)O[C@@H]1C[C@@](O)(C(=O)O)C[C@@H](O)[C@@H]1O,–,–,1.5 mg/L
20 mg/L,CC[C@H]1OC(=O)[C@]2(C[C@@H](O)[C@H](O)[C@H](OC(=O)/C=C/c3ccc(O)c(O)c3)C2)O1,> 12.5 µg/mL,–,1.1 mg/L
22 mg/L,CCCCC1(CCCC)OC(=O)[C@]2(C[C@@H](O)[C@H](O)[C@H](OC(=O)/C=C/c3ccc(O)c(O)c3)C2)O1,> 25 µg/mL,–,2 mg/L
18 mg/L,CC1(C)OC(=O)[C@@]2(C=C[C@@H](OC(=O)/C=C/c3ccc(O)c(O)c3)[C@H](O)C2)O1,> 100 µg/mL,50 µg/mL,1.3 mg/L
15 mg/L,O=C(/C=C/c1ccc(O)c(O)c1)O[C@@H]1C=C[C@@](O)(C(=O)O)C[C@H]1O,> 25 µg/mL,–,0.7 mg/L
> 50 mg/L,CC(=O)Oc1ccc(/C=C/C(=O)O[C@@H]2C=C[C@@]3(C[C@H]2O)OC(C)(C)OC3=O)cc1OC(C)=O,–,–,2.9 mg/L
8 mg/L,CC1(C)OC(=O)[C@]2(C[C@@H](O)[C@H](O)[C@H](OC(=O)/C=C/c3ccc(O)c(O)c3)C2)O1,> 50 µg/mL,25 µg/mL,1.6 mg/L
30 mg/L,CCCC1(CCC)OC(=O)[C@]2(C[C@@H](O)[C@H](O)[C@H](OC(=O)/C=C/c3ccc(O)c(O)c3)C2)O1,> 25 µg/mL,–,2 mg/L
> 50 mg/L,CC1(C)OC(=O)[C@@]2(C=C[C@@H](O)[C@H](O)C2)O1,> 100 µg/mL,–,> 100 mg/L
11 mg/L,O=C(/C=C/c1ccc(O)c(O)c1)O[C@@H]1C=C[C@@](O)(C(=O)O)C[C@H]1OC(=O)/C=C/c1ccc(O)c(O)c1,> 25 µg/mL,6.25 µg/mL,1.9 mg/L
16 mg/L,O=C(/C=C/c1ccc(O)c(O)c1)O[C@@H]1C[C@](O)(C(=O)O)C=C[C@H]1O,> 25 µg/mL,–,0.5 mg/L
20 mg/L,COC(=O)[C@@]1(O)C[C@@H](O)[C@H](O)[C@H](OC(=O)/C=C/c2ccc(O)c(O)c2)C1,> 25 µg/mL,–,1.4 mg/L
28 mg/L,CCCCCC1(CCCCC)OC(=O)[C@]2(C[C@@H](O)[C@H](O)[C@H](OC(=O)/C=C/c3ccc(O)c(O)c3)C2)O1,> 12.5 µg/mL,–,2.9 mg/L
